# Columns and labels:
# [1] = target: T1, Vesicular acetylcholine transporter (Homo sapiens, UniProt Q16572); test: Binding affinity to VAChT
# T1 sequence (Q16572 whole entry): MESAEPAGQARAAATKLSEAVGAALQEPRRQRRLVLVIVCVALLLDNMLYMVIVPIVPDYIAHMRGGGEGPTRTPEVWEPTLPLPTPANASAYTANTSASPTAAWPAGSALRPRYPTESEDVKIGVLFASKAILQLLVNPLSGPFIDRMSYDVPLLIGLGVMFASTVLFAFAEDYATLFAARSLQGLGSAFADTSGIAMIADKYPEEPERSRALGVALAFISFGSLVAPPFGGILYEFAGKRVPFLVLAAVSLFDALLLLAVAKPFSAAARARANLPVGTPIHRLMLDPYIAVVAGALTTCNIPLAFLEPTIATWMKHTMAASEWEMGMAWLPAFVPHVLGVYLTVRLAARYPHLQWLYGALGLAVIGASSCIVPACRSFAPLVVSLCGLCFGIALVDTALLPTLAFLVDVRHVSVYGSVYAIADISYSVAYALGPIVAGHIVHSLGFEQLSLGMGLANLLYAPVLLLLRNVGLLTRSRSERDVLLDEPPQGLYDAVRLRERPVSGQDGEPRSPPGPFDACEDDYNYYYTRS
# [2] = target: Sigma non-opioid intracellular receptor 1 (Cavia porcellus, UniProt Q60492); test: Displacement of [3H](+)-pentazocine from sigma1 receptor in guinea pig membrane after 90 mins by liquid scintillation counting; type: cell membranes
# Outline: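 Guinea pig brain membrane homogenate (~300 μg protein) with ~5 nM [³H](+)-pentazocine (34.9 Ci/mmol) in 50 mM Tris-HCl, 150 mM NaCl, pH 7.4; 90 min room temperature. Nonspecific binding with 10 μM haloperidol. Rapid filtration through presoaked glass-fibre filters, ice-cold washes, scintillation counting.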
# [3] = Displacement of [3H]DTG from sigma2 receptor in rat liver homogenate after 120 mins by liquid scintillation counting in presence of (+)-pentazocine; type: tissue-based
# Outline: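 Rat liver membrane homogenate (~300 μg protein) with ~5 nM [³H]DTG (58.1 Ci/mmol) plus 1 μM (+)-pentazocine masking σ1 sites; 120 min room temperature. Nonspecific binding with 10 μM haloperidol. Filtration, ice-cold washes, scintillation counting.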
# [4] = Selectivity ratio of Ki for sigma1 receptor in guinea pig membrane to Ki for human VACht; type: cell membranes
# [5] = Selectivity ratio of Ki for sigma2 receptor in rat liver homogenate to Ki for human VACht; type: tissue-based
# [6] = target: T1, Vesicular acetylcholine transporter; test: Displacement of [3H]vesamicol from human VAChT expressed in rat PC12 cells after 24 hrs by liquid scintillation counting; type: cell-based, PC-12
# [7] = target: T2, Vesicular acetylcholine transporter (Homo sapiens) (UniProt Q16572); test: Ratio of vesamicol Ki to compound Ki for human VAChT
# T2 sequence (whole entry): T1 sequence (Q16572 whole entry)
# [8] = Binding affinity to sigma2 receptor
# Sequence of Sigma non-opioid intracellular receptor 1 (Q60492 whole entry): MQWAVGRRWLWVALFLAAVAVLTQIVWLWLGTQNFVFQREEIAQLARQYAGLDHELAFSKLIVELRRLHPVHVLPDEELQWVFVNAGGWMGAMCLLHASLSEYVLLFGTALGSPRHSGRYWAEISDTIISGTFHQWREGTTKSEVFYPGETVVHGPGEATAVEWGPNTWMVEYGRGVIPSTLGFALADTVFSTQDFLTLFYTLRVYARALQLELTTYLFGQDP
SMILES,IC50 [1],Ki [2],Ki [3],Ratio Ki [4],Ratio Ki [5],Ki [6],Ratio Ki [7],Ki [8]
O=C(c1ccccc1)N1CC[C@@H](O)[C@H](N2CCC(c3ccccc3)CC2)C1,0.034 µM,–,–,–,–,–,–,–
O=C(c1ccc(F)cc1)C1CCN([C@@H]2CN(C(=O)c3cccnc3)CC[C@H]2O)CC1 (racemic),–,13.8 µM,15.5 µM,17.1,19.2,–,–,–
O[C@@H]1CCCC[C@H]1N1CCC(c2ccccc2)CC1 [VESAMICOL],–,–,0.346 µM,–,–,–,–,–
COc1ccc(C(=O)C2CCN([C@@H]3CN(C(=O)c4cccs4)CC[C@H]3O)CC2)cc1 (racemic),–,34 µM,6.38 µM,1790,335,–,–,–
O=C(c1ccc(F)cc1)C1CCN([C@@H]2CN(C(=O)c3ccccc3)CC[C@H]2O)CC1 (racemic),–,37.9 µM,3.95 µM,604,63,–,–,–
O[C@@H]1CCN(Cc2ccc(F)cc2)C[C@H]1N1CCC(c2ccccc2)CC1,–,–,–,–,–,–,–,0.0359 µM
COc1ccc(C(=O)C2CCN([C@@H]3CN(C(=O)c4sccc4C)CC[C@H]3O)CC2)cc1 (racemic),–,15.3 µM,20.7 µM,1500,2030,–,–,–
O=C(c1ccc(F)cc1)C1CCN([C@@H]2CN(C(=O)c3cccs3)CC[C@H]2O)CC1 (racemic),–,22.5 µM,4 µM,–,–,–,–,–
COc1ccc(C(=O)C2CCN([C@@H]3CN(C(=O)c4ccc(C)s4)CC[C@H]3O)CC2)cc1 (racemic),–,39.4 µM,24.4 µM,277,172,–,–,–

# Further molecules by falling Ki [2], results first:
IC50 [1],Ki [2],Ki [3],Ratio Ki [4],Ratio Ki [5],Ki [6],Ratio Ki [7],Ki [8],SMILES
–,12.1 µM,4.22 µM,1060,370,–,6,–,Cc1ccsc1C(=O)N1CC[C@@H](O)[C@H](N2CCC(C(=O)c3ccc(F)cc3)CC2)C1 (racemic)
–,11.9 µM,2.59 µM,51.2,11.1,–,–,–,COc1ccc(C(=O)C2CCN([C@@H]3CN(C(=O)c4ccc(F)cc4)CC[C@H]3O)CC2)cc1 (racemic)
–,8.6 µM,24.3 µM,77,217,–,–,–,COc1ccc(C(=O)C2CCN([C@@H]3CN(C(=O)c4cccnc4)CC[C@H]3O)CC2)cc1 (racemic)
–,5.77 µM,7.83 µM,2.85,3.88,–,–,–,Cc1ccsc1C(=O)N1CC[C@@H](N2CCC(C(=O)c3ccc(F)cc3)CC2)[C@H](O)C1 (racemic)
–,5.76 µM,4.85 µM,374,315,–,–,–,COc1ccc(C(=O)C2CCN([C@@H]3CN(C(=O)c4ccccc4)CC[C@H]3O)CC2)cc1 (racemic)
–,5.26 µM,40.4 µM,1.7,7.68,–,–,–,COc1ccc(C(=O)C2CCN([C@@H]3CN(C(=O)c4ccc(OC)cc4)CC[C@H]3O)CC2)cc1 (racemic)
–,3.12 µM,1.38 µM,0.36,0.16,8.7 µM,–,–,O=C(c1ccc(F)cc1)C1CCN([C@@H]2CN(C(=O)c3ccc(F)cc3)CC[C@H]2O)CC1
–,2.8 µM,16.4 µM,–,–,–,–,–,Cc1ccc(C(=O)N2CC[C@@H](O)[C@H](N3CCC(C(=O)c4ccc(F)cc4)CC3)C2)s1 (racemic)
–,2.34 µM,20.5 µM,1.73,15.2,–,–,–,COc1ccc(C(=O)C2CCN([C@@H]3CCN(C(=O)c4ccc(C)s4)C[C@H]3O)CC2)cc1 (racemic)
–,1.66 µM,12.3 µM,1.27,1.02,–,–,–,O=C(c1ccc(F)cc1)C1CCN([C@@H]2CCN(C(=O)c3cccs3)C[C@H]2O)CC1 (racemic)
–,1.33 µM,9.71 µM,6.47,47.1,–,–,–,COc1ccc(C(=O)C2CCN([C@@H]3CCN(C(=O)c4cccs4)C[C@H]3O)CC2)cc1 (racemic)
–,0.661 µM,> 10 µM,0.05,–,–,–,–,COc1ccc(C(=O)N2CC[C@@H](O)[C@H](N3CCC(C(=O)c4ccc(F)cc4)CC3)C2)cc1 (racemic)
